Test results from ChEMBL document CHEMBL2424523, “2,3,9- and 2,3,11-trisubstituted tetrahydroprotoberberines as D2 dopaminergic ligands” (Eur J Med Chem, 2013).

Tests used:
D(1A) dopamine receptor = D(1A) dopamine receptor (Rattus norvegicus, UniProt P18901); assay: Displacement of [3H]-SCH 23390 from dopamine D1 receptor in rat striatal membranes after 1 hr by liquid scintillation counting analysis; format: cell membranes, Membrane
Outline: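 Striatal membranes washed twice by centrifugation at 20000g in Tris-HCl (50 mM, pH 7.4), then resuspended in Tris with 5 mM MgSO4, 0.5 mM EDTA and 0.02% ascorbate. 100 µg protein incubated 1 h at 25 °C with 0.25 nM [3H]SCH 23390. Nonspecific binding defined with 30 µM SK&F 38393. Filtered on GF/B, scintillation counted. Mean ± SEM of 3-5 experiments.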

D(2) dopamine receptor = D(2) dopamine receptor (Rattus norvegicus, UniProt P61169); assay: Displacement of [3H]-raclopride from dopamine D2 receptor in rat striatal membranes after 1 hr by liquid scintillation counting analysis; format: cell membranes, Membrane
Sequence of D(2) dopamine receptor (P61169 whole entry): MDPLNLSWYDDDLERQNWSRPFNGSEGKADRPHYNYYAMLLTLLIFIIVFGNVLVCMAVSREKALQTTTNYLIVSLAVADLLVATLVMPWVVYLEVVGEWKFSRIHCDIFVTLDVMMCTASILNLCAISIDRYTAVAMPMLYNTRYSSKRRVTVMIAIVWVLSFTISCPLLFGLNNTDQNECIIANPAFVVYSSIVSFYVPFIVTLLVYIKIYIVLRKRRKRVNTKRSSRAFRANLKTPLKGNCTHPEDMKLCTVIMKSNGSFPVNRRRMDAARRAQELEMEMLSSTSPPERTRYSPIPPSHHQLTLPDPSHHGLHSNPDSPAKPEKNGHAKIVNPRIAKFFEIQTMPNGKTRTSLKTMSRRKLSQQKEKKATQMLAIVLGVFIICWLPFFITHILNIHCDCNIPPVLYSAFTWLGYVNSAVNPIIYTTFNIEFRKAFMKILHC
Outline: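 200 µg protein incubated 1 h at 25 °C with 0.5 nM [3H]raclopride. Nonspecific binding defined with 50 µM apomorphine. GF/B filtration, scintillation counting. Mean ± SEM of 3-5 experiments.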

[1] = Cytotoxicity against human neutrophil assessed as cell viability at 10 uM after 24 hrs by MTT assay; format: cell-based
Outline: (§1)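 Human peripheral blood neutrophils isolated from healthy-donor buffy coats by Ficoll-Hypaque, plated at 2 x 10^5 cells/mL in RPMI. Concentrations chosen from D2 Ki. Incubated 24 h at 37 °C, 5% CO2. MTT (1 mg/mL solution) added for 60 min, formazan dissolved in DMSO, absorbance read at 570/630 nm. Mean ± SEM, n=3.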

Rattus norvegicus = species on record: Rattus norvegicus; assay: Selectivity ratio of Ki for dopamine D1 receptor in rat striatal membranes to Ki for dopamine D2 receptor in rat striatal membranes; format: cell membranes; details: Membrane
Outline: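 Ratio Ki(D1)/Ki(D2) from striatal membrane displacement assays: [3H]SCH 23390 at 0.25 nM (D1) and [3H]raclopride at 0.5 nM (D2), each incubated 1 h at 25 °C, with filtration and scintillation counting. Ki data are from 3-5 experiments.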

[2] = Cytotoxicity against human neutrophil assessed as cell viability at 3 uM after 24 hrs by MTT assay; format: cell-based; outline: as §1
[3] = Cytotoxicity against human neutrophil assessed as cell viability at 0.1 uM after 24 hrs by MTT assay; format: cell-based; outline: as §1
[4] = Cytotoxicity against human neutrophil assessed as cell survival at 0.1 uM after 24 hrs by annexin V-FITC/propidium iodide staining-based flow cytometric analysis
Outline: (§2)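 Freshly isolated human blood neutrophils (Ficoll-Hypaque, healthy-donor buffy coats) at 2 x 10^6 cells/mL in supplemented RPMI. Cultured 24 h at 37 °C, 5% CO2, with or without compound. Annexin V-FITC/PI flow cytometry on 1 x 10^4 cells. Early apoptotic = annexin V+/PI−, late apoptotic/necrotic = V+/PI+, viable = V−/PI−. Mean ± SEM, n=3.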

[5] = Induction of apoptosis in human neutrophil at 0.1 uM after 24 hrs by annexin V-FITC/propidium iodide staining-based flow cytometric analysis; format: cell-based; outline: as §2
[6] = Cytotoxicity against human neutrophil assessed as cell viability at 100 uM after 24 hrs by MTT assay; format: cell-based; outline: as §1
[7] = Cytotoxicity against human neutrophil assessed as cell viability at 0.3 uM after 24 hrs by MTT assay; format: cell-based; outline: as §1

Sequence of D(1A) dopamine receptor (P18901 whole entry): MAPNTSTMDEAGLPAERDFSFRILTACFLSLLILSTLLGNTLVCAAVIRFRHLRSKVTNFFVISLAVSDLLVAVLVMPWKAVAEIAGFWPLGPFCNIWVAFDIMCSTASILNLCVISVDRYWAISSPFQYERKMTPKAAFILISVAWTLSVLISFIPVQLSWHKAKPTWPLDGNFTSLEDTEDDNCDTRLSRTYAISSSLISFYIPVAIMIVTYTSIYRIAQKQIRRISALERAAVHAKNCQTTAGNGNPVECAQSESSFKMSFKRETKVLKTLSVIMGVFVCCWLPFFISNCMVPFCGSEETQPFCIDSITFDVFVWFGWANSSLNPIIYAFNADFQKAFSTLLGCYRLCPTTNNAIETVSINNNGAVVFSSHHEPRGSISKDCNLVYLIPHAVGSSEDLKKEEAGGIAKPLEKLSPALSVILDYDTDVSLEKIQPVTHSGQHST

| Ki (D(1A) dopamine receptor; read-out: Ki) [nM] | Ki (D(1A) dopamine receptor; read-out: pKi (converted)) [nM] | Ki (D(2) dopamine receptor; read-out: Ki) [nM] | Ki (D(2) dopamine receptor; read-out: pKi (converted)) [nM] | Ratio Ki (Rattus norvegicus) | SMILES | Activity [1] | Activity [2] | Activity [3] | Activity [4] | Activity [5] | Activity [6] | Activity [7] |
| --- | --- | --- | --- | --- | --- | --- | --- | --- | --- | --- | --- | --- |
| 4310 | 4170 | 8540 | 5130 | 0.5 | COc1ccc2c(c1)CC1c3cc(OC)c(OC)cc3CCN1C2 (configuration not stated) | Non-toxic |  |  |  |  |  |  |
| 3930 | 3630 | 393 | 363 | 10 | COc1cc2c(cc1OC)C1Cc3cccc(OC)c3CN1CC2 (configuration not stated) |  | Non-toxic |  |  |  |  |  |
| 40600 |  | 40900 | 41700 | 1 | COc1ccc2c(c1)CC1c3cc(OCc4ccccc4)c(OCc4ccccc4)cc3CCN1C2 (configuration not stated) |  |  |  |  |  | Non-toxic |  |
| 107 |  | 188 |  | 0.6 | Oc1ccc2c(c1)CC1c3cc(O)c(Cl)cc3CCN1C2 (configuration not stated) |  |  |  |  |  |  | Non-toxic |
| 3780 | 3470 | 93 | 85.1 |  | Oc1cc2c(cc1O)C1Cc3cccc(O)c3CN1CC2 (configuration not stated) |  |  | Non-toxic | Non-toxic | Non-toxic |  |  |

The next lines start with the compound.

| SMILES | Ki (D(1A) dopamine receptor; read-out: Ki) [nM] | Ki (D(1A) dopamine receptor; read-out: pKi (converted)) [nM] | Ki (D(2) dopamine receptor; read-out: Ki) [nM] | Ki (D(2) dopamine receptor; read-out: pKi (converted)) [nM] | Ratio Ki (Rattus norvegicus) | Activity [1] | Activity [2] | Activity [3] | Activity [4] | Activity [5] | Activity [6] | Activity [7] |
| --- | --- | --- | --- | --- | --- | --- | --- | --- | --- | --- | --- | --- |
| COc1ccc2c(c1)CC1c3cc(O)c(O)cc3CCN1C2 (configuration not stated) | 1110 | 955 | 78 | 74.1 | 14.2 |  |  | Non-toxic | Non-toxic | Non-toxic |  |  |
| COc1ccc2c(c1)CC1c3cc4c(cc3CCN1C2)OCO4 (configuration not stated) | 2370 | 1700 | 1330 | 1150 | 1.8 |  | Non-toxic |  |  |  |  |  |
| Oc1ccc2c(c1)CC1c3cc4c(cc3CCN1C2)OCO4 (configuration not stated) | 33000 | 32400 | 7510 | 6920 | 4.4 | Non-toxic |  |  |  |  |  |  |
| Oc1cccc2c1CN1CCc3cc4c(cc3C1C2)OCO4 (configuration not stated) | 344 | 339 | 35 | 28.2 | 10 |  |  | Non-toxic | Non-toxic | Non-toxic |  |  |
| COc1ccc2c(c1)CC1c3cc(OC)c(Cl)cc3CCN1C2 (configuration not stated) | 1810 | 1740 | 2050 |  | 0.9 |  | Non-toxic |  |  |  |  |  |
| Oc1ccc2c(c1)CC1c3cc(O)c(O)cc3CCN1C2 (configuration not stated) | 2960 | 2630 | 396 | 389 | 7.5 |  | Non-toxic |  |  |  |  |  |
